Tests used:
[1] = target: 11-beta-hydroxysteroid dehydrogenase 1 (Homo sapiens, UniProt P28845); test: Inhibition of human 11beta-HSD1 overexpressed in microsomal fraction of HEK293 cells assessed as formation of [3H]-cortisol from [3H]-cortisone by scintillation proximity assay in presence of NADPH; format: cell-based
How it was run: (§1)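 Full-length human or murine 11β-HSD1 cDNA cloned into pcDNA3 and stably transfected into HEK-293 cells, selected with G418 (700 μg/mL). Microsomal fraction used as enzyme source. Microsomes incubated with NADPH, [3H]cortisone and compound. [3H]cortisol product captured by monoclonal antibody on protein A-coated SPA beads and read by scintillation proximity. IC50 reported.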

[2] = target: T1, 11-beta-hydroxysteroid dehydrogenase type 2 (Mus musculus, UniProt P51661); test: Inhibition of mouse 11beta-HSD2 overexpressed in microsomal fraction of HEK293 cells using [3H]-cortisol as substrate by scintillation proximity assay in presence of NAD+
T1 sequence (P51661 whole entry): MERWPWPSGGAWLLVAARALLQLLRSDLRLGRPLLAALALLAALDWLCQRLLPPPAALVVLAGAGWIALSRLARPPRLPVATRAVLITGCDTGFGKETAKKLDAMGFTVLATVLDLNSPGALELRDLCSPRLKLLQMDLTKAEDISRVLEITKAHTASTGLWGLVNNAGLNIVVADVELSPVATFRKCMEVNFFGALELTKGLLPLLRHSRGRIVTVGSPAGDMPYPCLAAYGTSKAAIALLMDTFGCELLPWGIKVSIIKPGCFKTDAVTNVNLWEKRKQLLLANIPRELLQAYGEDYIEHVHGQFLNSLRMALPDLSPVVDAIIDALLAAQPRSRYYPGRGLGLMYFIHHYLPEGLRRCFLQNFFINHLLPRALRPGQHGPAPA
How it was run: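 Enzyme was murine 11β-HSD2 full-length cDNA in pcDNA3, stably expressed in HEK-293 cells selected with G418 (700 μg/mL). Microsomes from these cells were incubated with [3H]cortisol, NAD+ and compound. Activity was read by scintillation proximity assay and IC50 reported.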

[3] = target: 11-beta-hydroxysteroid dehydrogenase 1 (Mus musculus, UniProt P50172); test: Inhibition of mouse 11beta-HSD1 overexpressed in microsomal fraction of HEK293 cells assessed as formation of [3H]-cortisol from [3H]-cortisone by scintillation proximity assay in presence of NADPH; format: cell-based; how it was run: as §1
[4] = target: T2, 11-beta-hydroxysteroid dehydrogenase type 2 (Homo sapiens, UniProt P80365); test: Inhibition of human 11beta-HSD2 overexpressed in microsomal fraction of HEK293 cells using [3H]-cortisol as substrate by scintillation proximity assay in presence of NAD+
T2 sequence (P80365 whole entry): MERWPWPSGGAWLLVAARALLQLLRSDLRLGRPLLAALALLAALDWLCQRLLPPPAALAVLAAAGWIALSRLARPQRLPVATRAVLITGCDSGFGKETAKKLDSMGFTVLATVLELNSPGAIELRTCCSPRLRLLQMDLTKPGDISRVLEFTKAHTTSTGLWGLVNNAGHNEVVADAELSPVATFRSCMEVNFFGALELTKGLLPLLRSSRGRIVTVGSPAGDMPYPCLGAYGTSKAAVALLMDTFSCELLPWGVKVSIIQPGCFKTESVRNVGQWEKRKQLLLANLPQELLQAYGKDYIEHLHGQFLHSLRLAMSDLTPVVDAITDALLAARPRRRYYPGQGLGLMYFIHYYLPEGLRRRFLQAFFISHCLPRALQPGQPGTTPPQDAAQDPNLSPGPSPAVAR

11-beta-hydroxysteroid dehydrogenase 1 (Homo sapiens, UniProt P28845), sequence (P28845 whole entry): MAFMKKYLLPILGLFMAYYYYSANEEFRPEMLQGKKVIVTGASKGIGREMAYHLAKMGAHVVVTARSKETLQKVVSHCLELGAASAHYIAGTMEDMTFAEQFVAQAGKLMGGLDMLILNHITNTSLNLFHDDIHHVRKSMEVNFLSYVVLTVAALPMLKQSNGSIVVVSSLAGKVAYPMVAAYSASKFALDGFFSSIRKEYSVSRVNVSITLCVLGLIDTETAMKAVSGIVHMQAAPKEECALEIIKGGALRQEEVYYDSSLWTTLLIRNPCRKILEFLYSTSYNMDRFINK
11-beta-hydroxysteroid dehydrogenase 1 (Mus musculus, UniProt P50172), sequence (P50172 whole entry): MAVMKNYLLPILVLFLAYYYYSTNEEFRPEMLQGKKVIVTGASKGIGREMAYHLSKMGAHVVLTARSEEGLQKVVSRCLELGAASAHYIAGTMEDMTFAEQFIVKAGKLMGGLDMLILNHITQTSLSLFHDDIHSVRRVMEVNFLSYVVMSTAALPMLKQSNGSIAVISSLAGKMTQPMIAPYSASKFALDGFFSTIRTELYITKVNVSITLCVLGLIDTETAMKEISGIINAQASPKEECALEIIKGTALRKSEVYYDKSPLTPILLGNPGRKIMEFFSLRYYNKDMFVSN

SMILES	IC50 [1]	IC50 [2]	IC50 [3]	IC50 [4]
CC1(C)[C@@H](O)CC[C@]2(C)[C@H]3C[C@@H](O)[C@@H]4C=CC(=O)[C@@]4(C)[C@]3(C)CC[C@@H]12	0.395 µM	> 1000 µM	2.9 µM	284 µM
CC(=O)O[C@@H]1C[C@@H]2[C@@]3(C)CC[C@H](O)C(C)(C)[C@@H]3CC[C@@]2(C)[C@]2(C)C(=O)C=C[C@@H]12	0.0341 µM	217 µM	7.2 µM	

Continued, values first:

IC50 [1]	IC50 [2]	IC50 [3]	IC50 [4]	SMILES
0.194 µM	292 µM	2.8 µM		CO[C@@H]1CC(=O)[C@]2(C)[C@@H]1[C@H](O)C[C@@H]1[C@@]3(C)CC[C@H](O)C(C)(C)[C@@H]3CC[C@]12C
0.0153 µM	155 µM	3.3 µM		CO[C@@H]1CC(=O)[C@]2(C)[C@@H]1[C@H](OC(C)=O)C[C@@H]1[C@@]3(C)CC[C@H](O)C(C)(C)[C@@H]3CC[C@]12C
0.0755 µM	> 1000 µM	4.7 µM		CC(=O)O[C@@H]1C[C@@H]2[C@@]3(C)CC[C@H](O)C(C)(C)[C@@H]3CC[C@@]2(C)[C@]2(C)C(=O)C[C@@H](O)[C@@H]12
